Legend:
[1] = An average for IC50 values in the two solid tumor cell lines and sensitive L1210 leukemia cell line.; assay type: functional, cell-based
Tumor cell line = assay: An average for IC50 values in the two solid tumor cell lines.; assay type: functional, cell-based
WiDr [2] = assay: Tested against WiDr colon (sensitive) in the sulforhodamine B assay.; assay type: functional, cell-based; details: Homo sapiens
Procedure, shortened: (§1)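 Sulforhodamine B assay. Cells plated at 50 000/well; drug added on day 2 at 10^1–10^-5 μg/mL in half-log steps from DMSO stock diluted in PBS, final DMSO ≤0.1%. After 8-day exposure at 37 °C, cells fixed with TCA at 4 °C for 1 h and stained 30 min with 0.4% SRB. Dye solubilized in 10 mM Tris and OD read at 564 nm. Six wells per concentration; IC50 averaged.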

MCF7 [3] = assay: Tested against […] breast carcinoma (mitoxantrone resistant)cell line in the sulforhodamine B assay.; assay type: functional, cell-based; details: Homo sapiens; procedure, shortened: as §1
OVCAR-3 = assay: Inhibitory activity against OVCAR-3 cell line; assay type: functional, cell-based; details: Homo sapiens
A549 [4] = assay: Tested against A549 lung carcinoma in the sulforhodamine B assay.; assay type: functional, cell-based; details: Homo sapiens; procedure, shortened: as §1
UACC-375 = assay: Inhibitory activity against […] cell line; assay type: functional, cell-based; details: Homo sapiens
MCF7 [5] = assay: Tested against […] breast carcinoma (sensitive) cell line in the sulforhodamine B assay.; assay type: functional, cell-based; details: Homo sapiens; procedure, shortened: as §1
L1210 [6] = assay: Inhibitory activity against resistant murine leukemia L1210 cell lines.; assay type: functional, cell-based; details: Mus musculus
MCF7 [7] = assay: Tested against […] breast carcinoma (doxorubicin resistant) cell line in the sulforhodamine B assay.; assay type: functional, cell-based; details: Homo sapiens; procedure, shortened: as §1
Rattus norvegicus = organism: Rattus norvegicus; assay: Cardiotoxicity by a neonatal rat heart myocyte assay; assay type: toxicity
Procedure, shortened: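 Neonatal rat heart myocytes exposed to drug for 1 h. Read-out is the ATP/protein ratio relative to untreated control myocytes. IC50 is the 1-h concentration that reduces this ratio to 50% of control.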

WiDr [8] = assay: Compound tested against WiDr colon carcinoma (resistant) in the sulforhodamine B assay.; assay type: functional, cell-based; details: Homo sapiens; procedure, shortened: as §1
L1210 [9] = assay: Inhibitory activity against sensitive L1210 cell lines; assay type: functional, cell-based; details: Mus musculus
[10] = Toxicity ratio determined by the quotient of IC50 values in the myocytes divided by the average value in the three tumor lines.; assay type: functional
Procedure, shortened: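 Ratio is the myocyte cardiotoxicity IC50 (1-h exposure, ATP/protein ratio versus untreated myocytes) divided by the mean IC50 in sensitive L1210 and the two human tumor lines, measured with continuous exposure.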

B16 = assay: Compound was tested against sc B16 melanoma at % tumor growth inhibition(TGI) in mice at 4 mg/kg dosage.; assay type: functional; details: Mus musculus, route subcutaneous, read-out: TGI
L1210 [11] = assay: Compound was tested against L1210 leukemia at % increase in life span (ILS) in mice at 5 mg/kg dosage.; assay type: functional; details: Mus musculus
Procedure, shortened: (§2)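 Male DBA/2J mice, 10 per group, inoculated ip on day 0 with 10^6 freshly harvested leukemia cells. Compound given ip in equal doses on days 1, 5 and 9; controls received saline ip on the same days. Highest dose set 10% below the acute LD10. %ILS = 100 × (treated − control)/control, using median life span per group; value reported at highest nontoxic dose.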

P388 = assay: Compounds was tested against P388 leukemia at % increase in life span (ILS) in mice at 4.5 mg/kg dosage.; assay type: functional; details: Mus musculus; procedure, shortened: as §2
WiDr [12] = assay: Compound was tested against WiDr colon carcinoma (resistant) in the sulforhodamine B assay.; assay type: functional, cell-based; details: Homo sapiens; procedure, shortened: as §1
WiDr [13] = assay: Tested against WiDr colon carcinoma (resistant) in the sulforhodamine B assay.; assay type: functional, cell-based; details: Homo sapiens; procedure, shortened: as §1
WiDr [14] = assay: Compound was tested against WiDr colon carcinoma (resistant)cell line in the sulforhodamine B assay.; assay type: functional, cell-based; details: Homo sapiens; procedure, shortened: as §1
A549 [15] = assay: Compound was tested against A549 lung carcinoma cell line in the sulforhodamine B assay.; assay type: functional, cell-based; details: Homo sapiens; procedure, shortened: as §1
WiDr [16] = assay: Compound was tested against WiDr colon (sensitive) cell line in the sulforhodamine B assay.; assay type: functional, cell-based; details: Homo sapiens; procedure, shortened: as §1
L1210 [17] = assay: Compound was tested against L1210 leukemia at % increase in life span (ILS) in mice at 8 mg/kg dosage.; assay type: functional; details: Mus musculus; procedure, shortened: as §2

Row | Structure (SMILES) | IC50 [1] [nM] | IC50 (Tumor cell line) [nM] | IC50 (WiDr [2]) [nM] | IC50 (OVCAR-3) [nM] | IC50 (A549 [4]) [nM] | IC50 (UACC-375) [nM] | IC50 (MCF7 [5]) [nM] | IC50 (L1210 [6]) [nM] | IC50 (MCF7 [7]) [nM] | IC50 (L1210 [9]) [nM] | IC50 (WiDr [13]) [nM] | IC50 (MCF7 [3]) [nM] | IC50 (Rattus norvegicus) [nM] | Toxicity ratio [10] | also measured
1 | COc1cccc2c1C(=O)c1c(O)c3c(c(O)c1C2=O)C[C@@](O)(C(=O)CO)C[C@@H]3O[C@H]1C[C@H](N)[C@H](O)[C@H](C)O1 [DOXORUBICIN] | 61 | 74 | 53 |  |  |  |  |  |  |  |  |  | 10200 |  | inhibition in vivo at 4 mg/kg (B16): 120%; ILS at 5 mg/kg (L1210 [11]): 210%; ILS at 4.5 mg/kg (P388): 113%; IC50 (WiDr [12]): 130 nM
2 | CSc1ccc2c3c(c4ccccc4cc13)C(=O)N(CCN(C)C)C2=O | 9.7 | 14 | 12 | 8.7 | 4.2 | 20 | 10 | 0.52 | 12 | 0.37 | 64 | 44 | 3000 | 310 | 
3 | CN(C)CCN1C(=O)c2ccc(N(C)C)c3cc4ccccc4c(c23)C1=O | 209 | 302 | 90 | 503 | 23 | 101 | 68 | 96 | 130 | 23 | 130 | 79 |  | 223 | Activity (Rattus norvegicus): 46600
4 | CNCCN1C(=O)c2ccc(OC)c3cc4ccccc4c(c23)C1=O | 913 | 1350 |  | 540 |  | 2160 |  | 27 |  | 41 |  |  | 8100 | 8.9 | 
5 | CN(C)CCN1C(=O)c2ccc(Cl)c3cc4ccccc4c(c23)C1=O | 77 | 78 |  | 116 |  | 39 | 25 | 64 | 120 | 77 |  | 50 | 4110 | 53 | IC50 (WiDr [14]): 350 nM; IC50 (A549 [15]): 19 nM; IC50 (WiDr [16]): 70 nM
6 | COc1c2ccccc2c2c3c(cccc13)C(=O)N(CCN(C)C)C2=O | 134 | 143 | 180 | 130 | 91 | 156 | 150 | 109 | 180 | 117 | 260 | 270 | 26000 | 194 | 
7 | COc1ccc2c3c(c4ccccc4cc13)C(=O)N(CCN(C)C)C2=O | 3.9 | 4.6 | 17 | 1.3 | 2.2 | 7.8 | 14 | 3.9 | 270 | 2.6 | 33 | 19 | 799 | 205 | ILS at 8 mg/kg (L1210 [17]): 86%
8 | CN(C)CCN1C(=O)c2cccc3c(O)c4ccccc4c(c23)C1=O | 2590 | 3660 |  | 1180 |  | 6130 |  | 212 |  | 472 |  |  | > 24100 | >9 | 

More lines, in order of falling IC50 [1], values ahead:

Row | IC50 [1] [nM] | IC50 (Tumor cell line) [nM] | IC50 (WiDr [2]) [nM] | IC50 (OVCAR-3) [nM] | IC50 (A549 [4]) [nM] | IC50 (UACC-375) [nM] | IC50 (MCF7 [5]) [nM] | IC50 (L1210 [6]) [nM] | IC50 (MCF7 [7]) [nM] | IC50 (L1210 [9]) [nM] | IC50 (WiDr [13]) [nM] | Structure (SMILES) | IC50 (MCF7 [3]) [nM] | IC50 (Rattus norvegicus) [nM] | Toxicity ratio [10] | also measured
9 | 1880 | 2800 |  | 267 |  | 5330 |  | 53 |  | 53 |  | CNCCN1C(=O)c2ccc(Cl)c3cc4ccccc4c(c23)C1=O |  | 7600 | 4 | 
10 | 1420 | 1860 |  | 2880 |  | 839 |  | 524 |  | 524 |  | CN(C)CCNc1c2ccccc2c2c3c(cccc13)C(=O)N(CCN(C)C)C2=O |  | 291000 | 205 | 
11 | 289 | 425 | 110 | 364 | 19 | 485 | 80 | 49 | 170 | 17 | 270 | CCCOc1ccc2c3c(c4ccccc4cc13)C(=O)N(CCN(C)C)C2=O | 110 | 7760 | 27 | 
12 | 154 | 200 | 170 | 175 | 56 | 225 | 23 | 50 | 200 | 63 | 33 | CCOc1c2ccccc2c2c3c(cccc13)C(=O)N(CCN(C)C)C2=O | 110 | 5300 | 34 | 
13 | 69 | 103 |  | 176 |  | 29 |  | 6.8 |  | 2.9 |  | CN(C)CCNc1ccc2c3c(c4cccc(Cl)c4cc13)C(=O)N(CCN(C)C)C2=O |  | 3230 | 47 | 
14 | 41 | 58 |  | 19 | 4.5 | 97 | 20 | 4.8 | 75 | 6 | 110 | CCSc1ccc2c3c(c4ccccc4cc13)C(=O)N(CCN(C)C)C2=O | 33 | 7740 | 189 | 
15 | 10.8 | 14 | 18 | 12 | 7 | 15 | 20 | 6.8 | 71 | 5.4 |  | CN(C)CCN1C(=O)c2cccc3c(N)c4ccccc4c(c23)C1=O | 80 | 1950 | 181 | IC50 (WiDr [8]): 100 nM
